Yeast life ext – compounds extending yeast replicative lifespan, primary screen, S. cerevisiae, OD615; S. cerevisiae growth with nicotinamide; deaD strain in restrictive glucose medium; inhibition of the nicotinamide effect, % at 10 µM; actives 0.68% (n = 130,000); AID 775, 2007;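 active means inhibition above a set limit, placed 3 SD over the median of all compounds, cut at about 26% in these data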;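 further: 0% = nicotinamide-treated wells and 100% = cells grown without nicotinamide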
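Buffer or medium: CSMM-D glucose medium, restrictive; test system: modified budding yeast, DeaD strain; compound: single dose 10 µM compound, 0.25% DMSO; schedule: culture preincubation 4 h, compound exposure 48 h, both 30 °C; detection: optical density (absorbance) at 615 nm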
Insulin prom up – insulin promoter activators in MIN6 cells, imaging, high-content screening, mouse beta cells. AID 1625, 2009. MIN6 insulin promoter-GFP reporter; stronger effect = higher value. z-score at 5 µM. actives 0.3% (n = 190,000);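 active means z-score above 3 at 5 µM with at least 500 cells counted in the well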
BB579 growth dn – growth inhibitors of yeast BB579 in restrictive medium, primary screen, yeast lifespan-shortening project, S. cerevisiae | OD615, 48 h | inhibition, % at 10 µM | actives 0.51% (n = 140,000) | AID 804, 2007;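 active means inhibition above a set limit, 3 SD over the mean compound inhibition, cut at about 44% in these data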
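controls = amphotericin B 10 µg/mL, positive | assay system = DeaD yeast strain BB579 | schedule = 48 h compound exposure at 30 °C after 4 h preincubation | detection = OD615 turbidity measurement | medium = restrictive CSMM-D medium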
RAM network inh – inhibitors of the yeast RAM network, primary screen, dse1pr::URA3 reporter, 5-FOA selection | S. cerevisiae dse1pr::URA3 reporter, 5-FOA growth OD615, 2 d; analog-sensitive cbk1-as2 kinase mutant strain | inhibition, % at 50 µM | actives 1.8% (n = 190,000) | AID 868, 2007;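 active means inhibition above a set limit, 3 SD over mean compound inhibition, cut at about 8.4% in these data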;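 further: 0% = DMSO-only wells with no growth and 100% = 10 µM 1-NA-PP1 full growth; inhibition rescues growth on 5-FOA so higher OD means more RAM inhibition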
INS promoter inh – inhibitors of insulin promoter-driven GFP, primary screen, imaging, TRM-6 cells, eGFP reporter, cell count; AID 1273, 2008; inhibition, % at 2 µM; actives 0.9% (n = 130,000); reporter expression induced with tamoxifen;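 active means inhibition above the mean plus 3 SD, with well images judged a real hit on visual review, cut at about 60% in these data, passing the limit was not always enough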
Active calls of the source: *. In the library only some 3% were active in any assay of this set; here they are far more common.

How did NC1=NS(=O)(=O)NC1c1ccc(Br)cc1 (stereo not given) do in these assays?
RAM network inh: 1; INS promoter inh: 17

How did O=C(NNc1cccc([N+](=O)[O-])c1)/C(=C\c1cccnc1)NC(=O)c1ccccc1 do in these assays?
Insulin prom up: 0.53

Results for O=C(c1cc2ccccc2oc1=O)N1CCN(c2ccccn2)CC1 ?
Yeast life ext: -11; Insulin prom up: 0.03; BB579 growth dn: -20; RAM network inh: -1

What do the screens show for `COc1ccc(-c2noc(CN(C)S(=O)(=O)c3ccccc3)n2)cc1OC`?
INS promoter inh: -48

Results for CCn1c2ccccc2c2nnc(SCC(=O)Nc3cc(C)on3)nc21 ?
Yeast life ext: -7; Insulin prom up: 4*; BB579 growth dn: -39; RAM network inh: 6; INS promoter inh: -43

Results for CCCCOC(=O)CSc1n[nH]c(=O)[nH]c1=O ?
Yeast life ext: -9; BB579 growth dn: -42; RAM network inh: 1; INS promoter inh: 79*

What do the screens show for `O=c1[nH]c(Nc2ccccc2)cc2ccccc12`?
Yeast life ext: -19; Insulin prom up: 0.36; BB579 growth dn: 48*; RAM network inh: 0

What do the screens show for `O=C(/C(=C/O)N=Nc1ccccc1)c1ccncc1`?
Yeast life ext: -11; Insulin prom up: -0.21; BB579 growth dn: 88*; INS promoter inh: 21

How did COc1cc(O)c(C(C)=O)c(CC(=O)O)c1 do in these assays?
Insulin prom up: -0.28

How did CCSCc1nnc(SCC(=O)Nc2nc(C)cs2)n1C do in these assays?
Insulin prom up: 0.26; RAM network inh: 0; INS promoter inh: 12

How did Cn1c(=O)c(=O)n(C)c2cc(S(=O)(=O)N3CCCC3C(=O)NCc3cccs3)ccc21 (stereo not given) do in these assays?
Insulin prom up: -0.06

How did CCN1C(=O)/C(=C/c2ccc(N3CCCC3)cc2)NC1=S do in these assays?
Yeast life ext: -5; Insulin prom up: 16*; BB579 growth dn: -22; RAM network inh: 2; INS promoter inh: -252

What do the screens show for `Cc1c(-c2cccc(Cl)c2)nc2ccccc2c1C(=O)OC/C(O)=C(\C#N)c1nc2ccccc2[nH]1`?
Insulin prom up: 0.04; RAM network inh: 11*

Results for COc1cc(CNc2ncnc3c2[nH]c2ccc(C)cc23)cc(OC)c1 ?
Insulin prom up: -0.39

Results for COc1ccc2c(c1)C(=O)N(c1ccccc1C)C(=O)C2(C)C ?
Insulin prom up: -0.57; RAM network inh: -1

What do the screens show for `O=[N+]([O-])c1ccc(O)c(C(C#Cc2ccccc2)N2CCOCC2)c1` (stereo not given)?
Insulin prom up: -1.6

Results for N#Cc1nc(COc2ccccc2)oc1N1CCCCC1 ?
Yeast life ext: -6; Insulin prom up: 1.4; BB579 growth dn: 3; RAM network inh: 0

Results for CC(Sc1nc(-c2ccccc2)cc(C(F)(F)F)n1)C(=O)N1CCCC1 (stereo not given) ?
Yeast life ext: 5; Insulin prom up: 1.7; BB579 growth dn: -27; RAM network inh: 8

Results for NC(=O)c1cc2ccc(O)cc2oc1=NCc1ccccc1 ?
Yeast life ext: -1; Insulin prom up: 7*; BB579 growth dn: -39; RAM network inh: 1; INS promoter inh: -15

Results for Cc1cc(Br)ccc1SCC(=O)OC/C(O)=C(\C#N)c1nc2ccccc2[nH]1 ?
Insulin prom up: -0.45

What do the screens show for `O=c1c2[nH]c3ccccc3c2ncn1CCCn1ccnc1`?
Yeast life ext: -10; Insulin prom up: -0.01; BB579 growth dn: -72; RAM network inh: 1; INS promoter inh: -32

Results for CCOC(=O)N1C(=O)C2(CCCCC2)N(c2ccccc2Cl)C1=S ?
Yeast life ext: 37*; Insulin prom up: 0.05; BB579 growth dn: 0; RAM network inh: 5; INS promoter inh: -11

How did O=S(=O)(NCc1ccco1)c1cnc(Cl)c(Br)c1 do in these assays?
Yeast life ext: -1; Insulin prom up: -0.15; BB579 growth dn: 20; RAM network inh: 1; INS promoter inh: -39

How did O=C(COC(=O)c1ccc2c(c1)S(=O)(=O)N=C1CCCCCN12)NCc1cccs1 do in these assays?
Insulin prom up: -0.69

How did O=C(c1cc(C(=O)N2CCOCC2)c2nc3ccccc3n2c1)c1cc(Cl)cc(Cl)c1O do in these assays?
Insulin prom up: -0.01

How did CC1CC(C)CN(C(=O)c2cccc3c2-c2ccccc2C3=O)C1 (stereo not given) do in these assays?
Insulin prom up: 4*

Results for O=Cc1c(Sc2ccccc2)nc2ccccn2c1=O ?
Yeast life ext: -19; Insulin prom up: -0.41; BB579 growth dn: 65*; RAM network inh: 3; INS promoter inh: 0

Results for CN(C)C(CNC(=S)Nc1ccccc1Cl)c1cccnc1 (stereo not given) ?
Insulin prom up: -0.49; RAM network inh: -1

What do the screens show for `Cc1cc(S(=O)(=O)NC2CCCCC2)c(C)s1`?
Yeast life ext: 27; Insulin prom up: 3.5*; BB579 growth dn: -21; RAM network inh: 1

What do the screens show for `COc1ccccc1NC(=O)/C=C1\SCC(=O)N1C`?
Insulin prom up: 4.7*; RAM network inh: 1

Results for CCOC(=O)CCS(=O)(=O)c1nc(-c2ccccc2)cc(C(F)(F)F)n1 ?
Yeast life ext: 67*; Insulin prom up: 0.52; BB579 growth dn: -32; RAM network inh: -1; INS promoter inh: 56

Results for COc1cccc(NC(=O)CSc2nc3c(c(-c4ccco4)c2C#N)CCCC3)c1 ?
Yeast life ext: -5; Insulin prom up: 0.92; BB579 growth dn: -16; RAM network inh: 9.2*; INS promoter inh: 7

What do the screens show for `S=C(Nc1ccc2cn[nH]c2c1)Nc1ccccc1Cl`?
Yeast life ext: 37*; Insulin prom up: 0.71; BB579 growth dn: -4; RAM network inh: 0; INS promoter inh: 64*
